Each block holds one molecule with its values, some of them ahead of it. *1 amine or outer side, *2 acyl side, *3 side chain or, on linkers, in order; H or OH if unused. Where a SMILES comes first, the peptide text is derived from it. Bridges are numbered along the chain shown (N, C = ends). [ ]: non-standard residue; d: D form. The star is where a group is joined. Staurosporine = CO[C@@H]1[C@H](N(C)*)C[C@H]2O[C@]1(C)n1c3ccccc3c3c4c(c5c6ccccc6n2c5c31)C(=O)NC4; Suc = O=C(CCC(=O)[*:2])[*:1]; Dap = NC[C@H](N)C(=O)O; βAla = NCCC(=O)O
Assays:
[1] = test system: Tyrosine-protein kinase ABL1 (Homo sapiens), P00519 [E255K]; test: Binding affinity to human ABL1 E255K mutant at 500 nM by cell-based competition binding assay relative to control in presence of DTT
Outline: (§1)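 Kinase binding profiling ran on a commercial (Ambit) competitive binding screen against a panel of 90 kinases. The screen used reducing conditions with 7.5 mM DTT. To withstand the DTT, the bivalent ligand was tested as its amide isostere, with the disulfide replaced. A staurosporine derivative carrying a 3 β-alanine linker was run as the reference compound.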

[2] = molecular target: Non-receptor tyrosine-protein kinase TYK2 (Homo sapiens) (UniProt P29597); test: Binding affinity to human TYK2 kinase domain 2 at 500 nM by cell-based competition binding assay relative to control in presence of DTT
[3] = molecular target: Proto-oncogene tyrosine-protein kinase Src (Homo sapiens) (UniProt P12931); test: Binding affinity to human SRC at 500 nM by cell-based competition binding assay relative to control in presence of DTT
[4] = molecular target: Serine/threonine-protein kinase PAK 1 (Homo sapiens) (UniProt Q13153); test: Binding affinity to human PAK1 at 500 nM by cell-based competition binding assay relative to control in presence of DTT
[5] = molecular target: Receptor-type tyrosine-protein kinase FLT3 (Homo sapiens) (UniProt P36888); test: Binding affinity to human FLT3 at 500 nM by cell-based competition binding assay relative to control in presence of DTT
Outline: (§2)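 Commercial (Ambit) competitive kinase-binding panel of 90 kinases measured the binding profile. Run under reducing conditions of 7.5 mM DTT. Binding is expressed relative to control.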

[6] = molecular target: Mitogen-activated protein kinase 9 (Homo sapiens) (UniProt P45984); test: Binding affinity to human JNK2 at 500 nM by cell-based competition binding assay relative to control in presence of DTT
Outline: (§3)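 Competition binding screen (Ambit) across a panel of 90 kinases, scoring test ligand displacement of each kinase's binding relative to control. The screen ran under reducing conditions with 7.5 mM DTT.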

[7] = molecular target: Mitogen-activated protein kinase kinase kinase 4 (Homo sapiens) (UniProt Q9Y6R4); test: Binding affinity to human MAP3K4 at 500 nM by cell-based competition binding assay relative to control in presence of DTT; outline: as §3
[8] = molecular target: Cyclin-dependent kinase 9 (Homo sapiens) (UniProt P50750); test: Binding affinity to human CDK9 at 200 nM by cell-based competition binding assay relative to control in presence of DTT; outline: as §2
[9] = molecular target: Proto-oncogene tyrosine-protein kinase Src (Homo sapiens) (UniProt P12931); test: Binding affinity to human SRC at 200 nM by cell-based competition binding assay relative to control in presence of DTT
[10] = test system: Tyrosine-protein kinase ABL1 (Homo sapiens), P00519 [T315I]; test: Binding affinity to human ABL1 T315I mutant at 200 nM by cell-based competition binding assay relative to control in presence of DTT; outline: as §1
[11] = molecular target: T1, Aurora kinase A (Homo sapiens) (UniProt O14965); test: Binding affinity to human aurora kinase A at 200 nM by cell-based competition binding assay relative to control in presence of DTT
T1 sequence (whole entry): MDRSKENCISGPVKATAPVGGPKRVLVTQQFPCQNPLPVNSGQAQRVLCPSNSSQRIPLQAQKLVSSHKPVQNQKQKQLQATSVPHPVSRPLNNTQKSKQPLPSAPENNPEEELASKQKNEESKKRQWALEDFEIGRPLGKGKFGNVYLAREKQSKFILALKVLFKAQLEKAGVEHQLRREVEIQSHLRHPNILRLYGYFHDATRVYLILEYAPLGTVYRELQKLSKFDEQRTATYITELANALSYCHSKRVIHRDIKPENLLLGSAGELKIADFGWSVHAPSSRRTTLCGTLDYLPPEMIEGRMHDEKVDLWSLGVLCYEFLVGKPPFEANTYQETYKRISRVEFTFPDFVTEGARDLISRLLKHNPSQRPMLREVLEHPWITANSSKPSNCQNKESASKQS

[12] = molecular target: T2, NUAK family SNF1-like kinase 2 (Homo sapiens) (UniProt Q9H093); test: Binding affinity to human SNARK at 50 nM by cell-based competition binding assay relative to control in presence of DTT
T2 sequence (whole entry): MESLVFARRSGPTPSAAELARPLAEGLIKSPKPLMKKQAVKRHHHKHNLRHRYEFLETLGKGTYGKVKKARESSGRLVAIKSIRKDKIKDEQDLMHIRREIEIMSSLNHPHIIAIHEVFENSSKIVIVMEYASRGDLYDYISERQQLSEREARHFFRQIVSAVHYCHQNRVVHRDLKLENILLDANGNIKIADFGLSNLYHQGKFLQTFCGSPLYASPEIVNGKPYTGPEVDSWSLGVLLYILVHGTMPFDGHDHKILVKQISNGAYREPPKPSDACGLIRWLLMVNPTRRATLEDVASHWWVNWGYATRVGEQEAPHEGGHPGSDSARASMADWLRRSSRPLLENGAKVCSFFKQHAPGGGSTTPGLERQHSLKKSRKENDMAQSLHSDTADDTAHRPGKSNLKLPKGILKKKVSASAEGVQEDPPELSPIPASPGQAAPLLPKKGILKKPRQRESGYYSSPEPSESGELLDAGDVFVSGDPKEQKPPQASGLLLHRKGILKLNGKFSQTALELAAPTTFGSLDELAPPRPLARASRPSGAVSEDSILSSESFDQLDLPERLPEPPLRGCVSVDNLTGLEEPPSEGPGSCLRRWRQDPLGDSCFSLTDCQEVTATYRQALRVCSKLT

[13] = molecular target: Serine/threonine-protein kinase PLK3 (Homo sapiens) (UniProt Q9H4B4); test: Binding affinity to human PLK3 at 50 nM by cell-based competition binding assay relative to control in presence of DTT
[14] = molecular target: cAMP-dependent protein kinase catalytic subunit alpha (Homo sapiens) (UniProt P17612); test: Binding affinity to human PKACalpha at 50 nM by cell-based competition binding assay relative to control in presence of DTT
[15] = test system: Tyrosine-protein kinase ABL1 (Homo sapiens), P00519 [E255K]; test: Binding affinity to human ABL1 E255K mutant at 50 nM by cell-based competition binding assay relative to control in presence of DTT; outline: as §1
[16] = molecular target: Atypical kinase COQ8A, mitochondrial (Homo sapiens) (UniProt Q8NI60); test: Binding affinity to human ADCK3 at 50 nM by cell-based competition binding assay relative to control in presence of DTT; outline: as §1
[17] = molecular target: Casein kinase I isoform gamma-2 (Homo sapiens) (UniProt P78368); test: Binding affinity to human CSNK1G2 at 50 nM by cell-based competition binding assay relative to control in presence of DTT; outline: as §2
[18] = molecular target: Platelet-derived growth factor receptor alpha (Homo sapiens) (UniProt P16234); test: Binding affinity to human PDGFRalpha at 50 nM by cell-based competition binding assay relative to control in presence of DTT

Sequence of Proto-oncogene tyrosine-protein kinase Src (Homo sapiens) (P12931 2-536 limits assumed): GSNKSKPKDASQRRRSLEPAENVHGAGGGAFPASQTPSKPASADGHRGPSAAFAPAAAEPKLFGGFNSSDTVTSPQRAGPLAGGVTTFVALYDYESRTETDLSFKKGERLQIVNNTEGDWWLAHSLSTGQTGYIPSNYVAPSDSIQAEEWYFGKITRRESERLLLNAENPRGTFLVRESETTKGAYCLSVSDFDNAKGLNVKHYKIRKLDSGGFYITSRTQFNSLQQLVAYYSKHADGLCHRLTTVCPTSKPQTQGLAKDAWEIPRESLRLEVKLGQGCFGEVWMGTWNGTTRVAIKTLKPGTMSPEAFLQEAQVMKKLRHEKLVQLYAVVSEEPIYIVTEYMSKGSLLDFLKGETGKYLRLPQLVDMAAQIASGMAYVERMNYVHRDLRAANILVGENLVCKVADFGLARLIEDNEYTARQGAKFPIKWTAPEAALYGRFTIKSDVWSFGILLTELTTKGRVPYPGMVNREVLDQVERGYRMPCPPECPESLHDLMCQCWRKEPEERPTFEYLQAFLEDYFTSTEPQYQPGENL
Sequence of Serine/threonine-protein kinase PAK 1 (Homo sapiens) (Q13153 whole entry): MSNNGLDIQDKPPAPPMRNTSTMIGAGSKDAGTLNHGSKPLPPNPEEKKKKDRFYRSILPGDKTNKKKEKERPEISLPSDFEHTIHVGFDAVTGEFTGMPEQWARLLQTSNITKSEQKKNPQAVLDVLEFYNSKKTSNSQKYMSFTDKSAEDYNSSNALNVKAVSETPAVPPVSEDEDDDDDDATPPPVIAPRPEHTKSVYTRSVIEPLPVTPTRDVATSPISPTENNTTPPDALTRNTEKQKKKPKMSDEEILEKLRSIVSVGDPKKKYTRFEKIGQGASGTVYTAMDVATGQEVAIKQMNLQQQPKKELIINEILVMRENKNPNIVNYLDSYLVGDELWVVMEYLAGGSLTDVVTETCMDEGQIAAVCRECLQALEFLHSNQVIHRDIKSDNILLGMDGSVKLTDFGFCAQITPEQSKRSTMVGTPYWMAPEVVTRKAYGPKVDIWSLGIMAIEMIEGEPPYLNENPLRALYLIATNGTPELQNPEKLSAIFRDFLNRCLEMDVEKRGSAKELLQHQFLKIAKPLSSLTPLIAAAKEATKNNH
Sequence of Receptor-type tyrosine-protein kinase FLT3 (Homo sapiens) (P36888 whole entry): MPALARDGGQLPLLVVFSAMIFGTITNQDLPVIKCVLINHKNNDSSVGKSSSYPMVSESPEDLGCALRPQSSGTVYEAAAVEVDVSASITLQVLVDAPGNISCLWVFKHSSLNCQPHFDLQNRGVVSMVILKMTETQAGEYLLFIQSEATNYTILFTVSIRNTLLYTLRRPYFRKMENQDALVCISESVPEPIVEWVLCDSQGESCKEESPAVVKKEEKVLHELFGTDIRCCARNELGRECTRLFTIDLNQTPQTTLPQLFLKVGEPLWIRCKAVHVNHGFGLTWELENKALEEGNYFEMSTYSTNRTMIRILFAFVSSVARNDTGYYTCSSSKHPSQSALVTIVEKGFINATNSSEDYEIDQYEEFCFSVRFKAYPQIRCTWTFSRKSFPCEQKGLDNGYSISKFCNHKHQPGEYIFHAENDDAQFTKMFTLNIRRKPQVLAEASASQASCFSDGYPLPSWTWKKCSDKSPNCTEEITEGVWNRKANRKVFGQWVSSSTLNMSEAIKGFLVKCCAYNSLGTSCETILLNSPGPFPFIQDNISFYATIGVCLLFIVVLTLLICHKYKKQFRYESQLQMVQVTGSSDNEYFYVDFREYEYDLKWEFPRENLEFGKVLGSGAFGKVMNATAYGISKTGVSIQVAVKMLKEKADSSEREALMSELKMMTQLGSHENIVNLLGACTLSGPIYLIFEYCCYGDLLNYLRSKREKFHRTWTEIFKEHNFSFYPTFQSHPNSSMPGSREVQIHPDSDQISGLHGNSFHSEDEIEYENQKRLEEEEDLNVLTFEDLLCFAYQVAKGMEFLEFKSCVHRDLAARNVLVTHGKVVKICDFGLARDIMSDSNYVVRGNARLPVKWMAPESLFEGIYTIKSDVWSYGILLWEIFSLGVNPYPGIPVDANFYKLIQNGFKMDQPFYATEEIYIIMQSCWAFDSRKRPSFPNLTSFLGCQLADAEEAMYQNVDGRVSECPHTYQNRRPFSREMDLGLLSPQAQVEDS
Sequence of Mitogen-activated protein kinase kinase kinase 4 (Homo sapiens) (Q9Y6R4 whole entry): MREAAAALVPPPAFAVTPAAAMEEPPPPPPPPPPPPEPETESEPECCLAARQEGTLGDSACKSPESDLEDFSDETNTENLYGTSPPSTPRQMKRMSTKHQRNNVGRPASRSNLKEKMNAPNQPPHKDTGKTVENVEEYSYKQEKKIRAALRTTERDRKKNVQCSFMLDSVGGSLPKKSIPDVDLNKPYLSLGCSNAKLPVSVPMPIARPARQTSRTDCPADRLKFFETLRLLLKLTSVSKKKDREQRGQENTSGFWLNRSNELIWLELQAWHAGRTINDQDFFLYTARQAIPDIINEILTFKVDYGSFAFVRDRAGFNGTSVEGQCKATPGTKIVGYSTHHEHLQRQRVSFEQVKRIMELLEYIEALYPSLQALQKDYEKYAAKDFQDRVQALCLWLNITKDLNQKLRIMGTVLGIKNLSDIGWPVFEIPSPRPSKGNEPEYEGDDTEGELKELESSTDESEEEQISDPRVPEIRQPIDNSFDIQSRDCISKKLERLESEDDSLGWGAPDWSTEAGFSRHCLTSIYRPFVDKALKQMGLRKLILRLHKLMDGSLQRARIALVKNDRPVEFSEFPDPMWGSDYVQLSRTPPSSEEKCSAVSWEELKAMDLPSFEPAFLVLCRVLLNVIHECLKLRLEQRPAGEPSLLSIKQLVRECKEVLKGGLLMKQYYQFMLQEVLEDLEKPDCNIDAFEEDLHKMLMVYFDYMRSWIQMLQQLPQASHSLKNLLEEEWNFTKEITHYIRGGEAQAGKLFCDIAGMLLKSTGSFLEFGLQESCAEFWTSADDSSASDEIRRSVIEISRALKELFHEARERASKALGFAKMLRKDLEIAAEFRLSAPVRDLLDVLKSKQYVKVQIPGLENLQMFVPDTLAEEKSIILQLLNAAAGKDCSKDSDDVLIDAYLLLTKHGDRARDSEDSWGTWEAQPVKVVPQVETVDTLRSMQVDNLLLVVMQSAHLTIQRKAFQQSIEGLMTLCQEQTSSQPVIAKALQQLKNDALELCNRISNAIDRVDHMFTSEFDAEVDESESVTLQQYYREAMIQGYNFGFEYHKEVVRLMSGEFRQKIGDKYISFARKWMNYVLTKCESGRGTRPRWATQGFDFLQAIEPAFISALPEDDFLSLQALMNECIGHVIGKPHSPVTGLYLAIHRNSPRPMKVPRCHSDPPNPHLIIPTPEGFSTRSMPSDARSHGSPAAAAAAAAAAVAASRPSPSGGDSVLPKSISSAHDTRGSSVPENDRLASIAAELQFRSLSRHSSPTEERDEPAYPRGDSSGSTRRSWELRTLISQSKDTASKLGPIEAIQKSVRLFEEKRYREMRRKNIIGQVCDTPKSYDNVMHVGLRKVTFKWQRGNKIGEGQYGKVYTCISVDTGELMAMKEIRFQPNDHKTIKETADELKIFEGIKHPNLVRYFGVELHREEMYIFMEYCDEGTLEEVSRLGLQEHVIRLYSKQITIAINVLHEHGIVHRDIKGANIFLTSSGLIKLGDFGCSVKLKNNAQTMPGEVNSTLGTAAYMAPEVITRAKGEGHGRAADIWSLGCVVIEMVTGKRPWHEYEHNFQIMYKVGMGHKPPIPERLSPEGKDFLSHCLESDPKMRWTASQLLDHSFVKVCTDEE
Sequence of Mitogen-activated protein kinase 9 (Homo sapiens) (P45984 whole entry, looked up): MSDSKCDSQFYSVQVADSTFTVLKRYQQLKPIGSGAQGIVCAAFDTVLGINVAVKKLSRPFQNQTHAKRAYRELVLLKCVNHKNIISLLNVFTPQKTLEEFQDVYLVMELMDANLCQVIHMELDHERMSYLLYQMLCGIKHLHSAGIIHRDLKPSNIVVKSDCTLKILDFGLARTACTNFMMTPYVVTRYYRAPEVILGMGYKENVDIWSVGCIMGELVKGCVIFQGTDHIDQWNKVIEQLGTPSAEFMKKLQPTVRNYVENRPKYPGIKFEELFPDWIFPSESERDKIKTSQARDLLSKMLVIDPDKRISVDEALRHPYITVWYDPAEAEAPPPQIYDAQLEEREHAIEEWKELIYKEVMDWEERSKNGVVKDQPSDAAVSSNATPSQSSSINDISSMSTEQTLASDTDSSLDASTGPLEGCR
Sequence of Cyclin-dependent kinase 9 (Homo sapiens) (P50750 whole entry): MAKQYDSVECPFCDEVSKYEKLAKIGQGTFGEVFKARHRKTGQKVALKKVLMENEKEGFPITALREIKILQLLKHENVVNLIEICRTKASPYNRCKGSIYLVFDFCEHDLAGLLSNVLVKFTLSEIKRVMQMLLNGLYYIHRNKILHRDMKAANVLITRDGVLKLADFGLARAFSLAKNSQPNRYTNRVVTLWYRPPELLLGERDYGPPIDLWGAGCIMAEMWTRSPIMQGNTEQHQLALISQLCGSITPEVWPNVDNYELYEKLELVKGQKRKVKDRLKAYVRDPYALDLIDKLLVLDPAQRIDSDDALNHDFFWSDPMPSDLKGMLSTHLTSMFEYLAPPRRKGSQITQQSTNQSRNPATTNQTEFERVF
Sequence of Atypical kinase COQ8A, mitochondrial (Homo sapiens) (Q8NI60 163-647 limits assumed): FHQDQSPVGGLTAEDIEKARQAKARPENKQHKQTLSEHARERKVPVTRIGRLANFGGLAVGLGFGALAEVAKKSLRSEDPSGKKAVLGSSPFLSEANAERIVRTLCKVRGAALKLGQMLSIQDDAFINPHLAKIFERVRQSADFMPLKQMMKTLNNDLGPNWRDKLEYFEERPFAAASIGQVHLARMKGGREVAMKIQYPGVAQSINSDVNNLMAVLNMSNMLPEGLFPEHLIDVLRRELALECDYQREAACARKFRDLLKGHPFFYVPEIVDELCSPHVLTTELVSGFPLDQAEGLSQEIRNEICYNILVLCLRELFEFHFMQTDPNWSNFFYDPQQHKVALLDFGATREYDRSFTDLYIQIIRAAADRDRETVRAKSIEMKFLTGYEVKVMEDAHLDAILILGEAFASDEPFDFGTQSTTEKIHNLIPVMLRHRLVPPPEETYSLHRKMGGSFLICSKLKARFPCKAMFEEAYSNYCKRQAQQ

Activity [1]: 92% | Activity [2]: 19% | Activity [3]: 72% | Activity [4]: 4% | Activity [5]: 0.35% | Activity [6]: 87% | Activity [7]: 95%
SMILES: CO[C@@H]1[C@H](N(C)C(=O)CCC(=O)NCCC(=O)NCCC(=O)NCCC(N)=O)C[C@H]2O[C@]1(C)n1c3ccccc3c3c4c(c5c6ccccc6n2c5c31)C(=O)NC4

Activity [8]: 100% | Activity [9]: 100% | Activity [10]: 78% | Activity [11]: 19%
SMILES: CO[C@@H]1[C@H](N(C)C(=O)CCC(=O)NCCC(=O)NCCC(=O)NCCC(=O)NCCC(=O)NCCC(=O)NCCC(=O)NCCC(=O)N[C@H]2CSSC[C@@H](C(=O)NCC(N)=O)NC(=O)CNC(=O)[C@H](Cc3ccccc3)NC(=O)[C@H](C(C)C)NC(=O)[C@H](CCCNC(=N)N)NC(=O)[C@H](Cc3ccccc3)NC(=O)[C@H](C(C)C)NC2=O)C[C@H]2O[C@]1(C)n1c3ccccc3c3c4c(c5c6ccccc6n2c5c31)C(=O)NC4 ({Staurosporine-Suc-βAla-βAla-βAla-βAla-βAla-βAla-βAla}-CVFRVFGCG-NH2; disulfide 1-8)

Activity [12]: 1.8% | Activity [13]: 98% | Activity [14]: 10% | Activity [15]: 97% | Activity [16]: 91% | Activity [17]: 100% | Activity [18]: 100%
SMILES: CO[C@@H]1[C@H](N(C)C(=O)CCC(=O)NCCC(=O)NCCC(=O)NCCC(=O)NCCC(=O)NCCC(=O)NCCC(=O)NCCC(=O)N[C@H]2CNC(=O)C[C@@H](C(N)=O)NC(=O)CNC(=O)[C@H](Cc3ccccc3)NC(=O)[C@H](C(C)C)NC(=O)[C@H](CCCNC(=N)N)NC(=O)[C@H](Cc3ccccc3)NC(=O)[C@H](C(C)C)NC2=O)C[C@H]2O[C@]1(C)n1c3ccccc3c3c4c(c5c6ccccc6n2c5c31)C(=O)NC4 ({Staurosporine-Suc-βAla-βAla-βAla-βAla-βAla-βAla-βAla}-[Dap]VFRVFGD-NH2; lactam 1-8)

— ChEMBL document CHEMBL1152541, “Staurosporine tethered peptide ligands that target cAMP-dependent protein kinase (PKA): optimization and selectivity profiling” (Bioorg Med Chem, 2009)
